Key:
Human alphaherpesvirus 1 [1] = test: Antiviral activity against HSV1 in vero cells; type: functional, organism-based; conditions: Human alphaherpesvirus 1, Vero
Method in brief: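 Yield reduction: confluent Vero cells were infected with HSV-1 ACR-29 at moi 1 pfu/cell for 1 h at 37 °C, washed, then given medium with varying compound concentrations. At 20 h they were freeze-thawed three times and spun at 400g for 10 min at 4 °C. Titre was read by plaque assay under 1% methylcellulose for 72 h with crystal violet stain. EC50 is the concentration inhibiting virus yield by 50%.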

Vero [2] = test: Selectivity index (CC50/EC50) in Vero cells; type: functional
Method in brief: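 Ratio of CC50 (uninfected Vero, 72 h exposure) to EC50 (HSV-1 ACR-29 virus-yield inhibition in Vero); the two were determined in parallel.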

Human alphaherpesvirus 1 [3] = test: Antiviral activity against HSV1 at 50 uM; type: functional; conditions: Human alphaherpesvirus 1, ACR-29
Method in brief: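 Vero cells (DMEM, 2% heat-inactivated FBS, 8% calf serum) were infected with HSV-1 strain ACR-29 at 1 PFU/cell for 2 h at 37 °C. The inoculum was then replaced with medium containing compound at 50 µM. After 3 days at 37 °C in 5% CO₂, supernatant titre (TCID50/mL) was measured by endpoint dilution (Reed–Muench) against untreated controls. Means of triplicates.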

Vero [4] = test: Cytotoxicity against Vero cells by MTT assay; type: functional; conditions: Chlorocebus sabaeus
Method in brief: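 Uninfected Vero monolayers were exposed to a range of compound concentrations for 72 h at 37 °C. MTT ([…]) was then added for 4 h at 37 °C, followed by 10% SDS/0.01 N HCl overnight. Absorbance was read at 540 nm against a 690 nm reference. CC50 is the concentration reducing host-cell viability by 50%.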

Human alphaherpesvirus 1 [5] = test: Antiviral activity against HSV1 at 10 uM; type: functional; conditions: Human alphaherpesvirus 1, ACR-29
Method in brief: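 Vero cells (DMEM with 2% heat-inactivated FBS plus 8% calf serum) infected with HSV-1 strain ACR-29 at 1 PFU/cell for 2 h at 37 °C. The inoculum was replaced with medium containing compound at 10 µM; untreated infected controls got medium only. After 3 days at 37 °C in 5% CO2, supernatant titre was read by endpoint dilution (TCID50/mL, Reed-Muench). Values are means of triplicates.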

`CCOC(=O)c1cn(COCCO)c2cc(Cl)ccc2c1=O` was tested, and the EC50 (Human alphaherpesvirus 1 [1]) was 0.87 µM, the Selectivity index (Vero [2]) was 1375 and the inhibition at 50 µM (Human alphaherpesvirus 1 [3]) was 99%. It also gave a CC50 (Vero [4]) of 1200 µM.
`Cc1ccc2c(=O)c(C(=O)O)cn(COCCO)c2c1` showed an inhibition at 50 µM (Human alphaherpesvirus 1 [3]) of 79%.
`O=C(O)c1cn(COCCO)c2cc(F)ccc2c1=O` was tested, and the EC50 (Human alphaherpesvirus 1 [1]) was 1.4 µM, the Selectivity index (Vero [2]) was >357 and the inhibition at 50 µM (Human alphaherpesvirus 1 [3]) was 97%. The CC50 (Vero [4]) was > 500 µM.
`O=C(O)c1cn(COCCO)c2cc([N+](=O)[O-])ccc2c1=O` was tested, and the inhibition at 50 µM (Human alphaherpesvirus 1 [3]) was 77%.
For `CCOC(=O)c1cn(COCCO)c2ccc(F)cc2c1=O`, the EC50 (Human alphaherpesvirus 1 [1]) was 2.3 µM, the Selectivity index (Vero [2]) was >217 and the inhibition at 50 µM (Human alphaherpesvirus 1 [3]) was 97%. The CC50 (Vero [4]) was > 500 µM.
`COc1ccc2c(=O)c(C(=O)O)cn(COCCO)c2c1` showed an inhibition at 50 µM (Human alphaherpesvirus 1 [3]) of 79%.
For `CCOC(=O)c1cn(COCCO)c2cc([N+](=O)[O-])ccc2c1=O`, the inhibition at 50 µM (Human alphaherpesvirus 1 [3]) was 77%.
`Cc1ccc2c(c1)c(=O)c(C(=O)O)cn2COCCO` was tested, and the EC50 (Human alphaherpesvirus 1 [1]) was 2.2 µM, the Selectivity index (Vero [2]) was >227 and the inhibition at 50 µM (Human alphaherpesvirus 1 [3]) was 93%. The CC50 (Vero [4]) was > 500 µM.
With `O=C(O)c1cn(COCCO)c2ccc(F)cc2c1=O` the inhibition at 50 µM (Human alphaherpesvirus 1 [3]) was 70%.
Work on `O=C(O)c1cn(COCCO)c2ccc(Br)cc2c1=O` yielded an inhibition at 50 µM (Human alphaherpesvirus 1 [3]) of 58%.
`CCOC(=O)c1cn(COCCO)c2cc(C)ccc2c1=O` gave an inhibition at 50 µM (Human alphaherpesvirus 1 [3]) of 77%.
With `CCOC(=O)c1cn(COCCO)c2ccc(Br)cc2c1=O` the inhibition at 50 µM (Human alphaherpesvirus 1 [3]) was 84%.
Compound `CCOC(=O)c1cn(COCCO)c2ccc([N+](=O)[O-])cc2c1=O` has an EC50 (Human alphaherpesvirus 1 [1]) of 1.5 µM, a Selectivity index (Vero [2]) of 640 and an inhibition at 50 µM (Human alphaherpesvirus 1 [3]) of 95%. The CC50 (Vero [4]) was 960 µM.
Compound `CCOC(=O)c1cn(COCCO)c2cc(OC)ccc2c1=O` has an inhibition at 50 µM (Human alphaherpesvirus 1 [3]) of 89%.
In the case of `O=C(O)c1cn(COCCO)c2cc(Cl)ccc2c1=O`, the EC50 (Human alphaherpesvirus 1 [1]) is reported as 0.7 µM, the Selectivity index (Vero [2]) is reported as 1714 and the inhibition at 50 µM (Human alphaherpesvirus 1 [3]) is reported as 96%. For the same compound, the CC50 (Vero [4]) was 1200 µM.
`CCOC(=O)c1cn(COCCO)c2ccc(C)cc2c1=O` gave an inhibition at 50 µM (Human alphaherpesvirus 1 [3]) of 82%.
`O=C(O)c1cn(COCCO)c2ccc(Cl)cc2c1=O` showed an EC50 (Human alphaherpesvirus 1 [1]) of 1.1 µM, a Selectivity index (Vero [2]) of 1273 and an inhibition at 50 µM (Human alphaherpesvirus 1 [3]) of 98%. For the same compound, the CC50 (Vero [4]) was 1400 µM.
`O=C(O)c1cn(COCCO)c2ccc([N+](=O)[O-])cc2c1=O` gave an inhibition at 50 µM (Human alphaherpesvirus 1 [3]) of 70%.
In the case of `COc1ccc2c(c1)c(=O)c(C(=O)O)cn2COCCO`, the inhibition at 50 µM (Human alphaherpesvirus 1 [3]) is reported as 89%.
Compound `CCOC(=O)c1cn(COCCO)c2cc(F)ccc2c1=O` has an inhibition at 50 µM (Human alphaherpesvirus 1 [3]) of 65%.
`CCOC(=O)c1cn(COCCO)c2ccc(Cl)cc2c1=O` was tested, and the EC50 (Human alphaherpesvirus 1 [1]) was 0.8 µM, the Selectivity index (Vero [2]) was 1562 and the inhibition at 50 µM (Human alphaherpesvirus 1 [3]) was 97%. It also gave a CC50 (Vero [4]) of 1250 µM.
In the case of `CCOC(=O)c1cn(COCCO)c2ccc(OC)cc2c1=O`, the EC50 (Human alphaherpesvirus 1 [1]) is reported as 3.2 µM, the Selectivity index (Vero [2]) is reported as >156 and the inhibition at 50 µM (Human alphaherpesvirus 1 [3]) is reported as 99%. The CC50 (Vero [4]) was > 500 µM.
Compound `Nc1nc2c(ncn2COCCO)c(=O)[nH]1` [ACYCLOVIR] has an inhibition at 10 µM (Human alphaherpesvirus 1 [5]) of 96%, an EC50 (Human alphaherpesvirus 1 [1]) of 1.09 µM and a Selectivity index (Vero [2]) of 880. For the same compound, the CC50 (Vero [4]) was 960 µM.

From ChEMBL document CHEMBL1138118, “Synthesis and anti-HSV-1 activity of quinolonic acyclovir analogues” (Bioorg Med Chem Lett, 2006)
